Measurements reported in ChEMBL document CHEMBL1150875, “Petrosaspongiolides M-R: new potent and selective phospholipase A2 inhibitors from the New Caledonian marine sponge Petrosaspongia nigra” (J Nat Prod, 1998).
pIC50: −log10 of the molar value.

Assays:
[1] = target: Acidic phospholipase A2 2 (Naja naja) (UniProt P15445); assay: Inhibition of Naja Naja venom secretory PLA2 at 10 uM; set-up: scale not given: the % may be the effect or the level left
Procedure, shortened: (§1)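 Secreted PLA2 from Naja naja venom or bee venom exposed to 10 µM compound. Result reported as percent inhibition, mean ± S.E.M. of n = 6.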

Phospholipase A2 = target: T1, Phospholipase A2 (Apis mellifera, UniProt P00630); assay: Inhibition of bee venom secretory PLA2
T1 sequence (P00630 whole entry): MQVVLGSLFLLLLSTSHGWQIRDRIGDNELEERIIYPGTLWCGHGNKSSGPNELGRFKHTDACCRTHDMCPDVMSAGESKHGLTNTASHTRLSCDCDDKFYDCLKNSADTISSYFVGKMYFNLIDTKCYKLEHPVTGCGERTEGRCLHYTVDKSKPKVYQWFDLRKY

Sus scrofa = species on record: Sus scrofa; assay: Inhibition of pig pancreatic secretory PLA2 at 10 uM; set-up: scale not given: the % may be the effect or the level left
Procedure, shortened: (§2)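 Percent inhibition of the enzyme's activity with test compound at 10 µM. Reported as mean ± S.E.M., n = 6, with significance marked at p < 0.05 and p < 0.01.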

[2] = target: Phospholipase A2 (Homo sapiens) (UniProt P04054); assay: Inhibition of human synovial secretory PLA2 at 10 uM; set-up: scale not given: the % may be the effect or the level left; procedure, shortened: as §2
[3] = target: T2, Phospholipase A2 (Apis mellifera) (UniProt P00630); assay: Inhibition of bee venom secretory PLA2 at 10 uM; set-up: scale not given: the % may be the effect or the level left; procedure, shortened: as §1
T2 sequence (whole entry): T1 sequence (P00630 whole entry)

Acidic phospholipase A2 2 (Naja naja), sequence (P15445 whole entry): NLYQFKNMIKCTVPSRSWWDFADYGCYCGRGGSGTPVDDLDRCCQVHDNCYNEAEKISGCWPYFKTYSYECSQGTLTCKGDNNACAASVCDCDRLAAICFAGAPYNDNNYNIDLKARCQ
Phospholipase A2 (Homo sapiens), sequence (P04054 23-148 limits assumed): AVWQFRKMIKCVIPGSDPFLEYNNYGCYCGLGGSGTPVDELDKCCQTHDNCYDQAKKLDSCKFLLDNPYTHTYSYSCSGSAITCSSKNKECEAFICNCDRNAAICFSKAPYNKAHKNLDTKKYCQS

| SMILES | Activity [1] [%] | pIC50 (Phospholipase A2) | Activity (Sus scrofa) [%] | Activity [2] [%] | Activity [3] [%] |
| --- | --- | --- | --- | --- | --- |
| CC(=O)O[C@@H]1O[C@@H](C2=CC(=O)OC2O)C[C@@H]2[C@@H]1CC[C@H]1[C@@]2(C)CC[C@H]2C(C)(C)CCC[C@]12C (stereo partly specified) [PETROSASPONGIOLIDE M] | 11.5 | 6.22 | 12.3 | 68.6 | 71 |
| CC1=C(CC/C(C)=C/CCC2=CC[C@H](C3=CC(=O)O[C@H]3O)O[C@H]2O)C(C)(C)CCC1 [MANOALIDE] | – | 5.12 | – | – | – |
| CC(=O)OC[C@@]1(C)CCC[C@]2(C)[C@H]3CC[C@@H]4[C@H](OC(C)=O)O[C@@H](C5=CC(=O)OC5O)C[C@H]4[C@]3(C)CC[C@@H]12 (stereo partly specified) | 6.8 | – | 11.6 | 44 | 43.9 |
| CC(=O)O[C@H]1O[C@@H](C2=CC(=O)OC2O)C[C@@H]2[C@@H]1CCC1[C@@]3(C)CCCC(C)(C)C3CC[C@]12C (stereo partly specified) | 5.6 | – | 0 | 59 | 34.8 |
| CC1(C)CCC[C@]2(C)[C@H]3CC[C@H](C(=O)O)[C@@H](/C=C/C4=CC(=O)OC4O)[C@]3(C)CC[C@@H]12 (stereo partly specified) | 1 | – | 0.8 | 7.1 | 18.8 |
| CC(=O)OC[C@@]1(C)CCC[C@]2(C)[C@H]3CC[C@@H]4[C@H](O)O[C@@H](C5=CC(=O)OC5O)C[C@H]4[C@]3(C)CC[C@@H]12 (stereo partly specified) | 4.2 | – | 0 | 30.1 | 12.5 |
| CC(=O)OC1OC(=O)C=C1[C@H]1C[C@@H]2[C@H](CCC3[C@@]4(C)CCCC(C)(C)C4CC[C@]32C)[C@@H](OC(C)=O)O1 (stereo partly specified) | 6.9 | – | 0 | 32.1 | 10.6 |
